Data set [1] concerns woodchuck hepatitis virus (WHV). Nature of the data set: Efficacy study in WHV-positive woodchucks. Type of data set: in vivo. The method, boiled down:
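Adult chronically WHV-infected woodchucks of both sexes (serum WHV DNA, WHsAg and WHeAg positive; anti-WHs and anti-WHe negative) stratified into four groups, n = 5. Daily oral nucleoside analogue (0.1 mg/kg/day) or PBS vehicle in diet for 4 weeks. Then 12 weeks adding weekly oral TLR7 agonist (5.0–30.0 mg/kg/week) or carboxymethyl cellulose/tween-80 vehicle. Then 4 weeks daily drug only, followed to week 36. Serum WHsAg and anti-WHs by enzyme immunoassay. WHeAg and anti-WHe by cross-reactive ELISA OD.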

The conditions of data set [2]: cited from earlier work.
For data set [3] the following is noted: cited from earlier work. The source holds these as a separate data set.
For a further data set, the system named is serum IP-10, IL-6, TNF-α. Nature of the data set: Mouse PD study: serum cytokines after single oral dose. The format is in vivo, C57BL/6 mice. Conditions: serum at 3 hours. In outline:
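Female C57BL/6 mice, 7-8 weeks old, given a single oral dose of test compound at 0.3, 3, 30 or 300 mg/kg. Bled at 3 hours. Serum IP-10, IL-6 and TNF-α quantified as pg/mL, reported as mean ± SD.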

The conditions of data set [4]: mice; cited from earlier work.
The test system of a further data set is OAS1 transcript in blood. Conditions: woodchuck model; cited from earlier work.

Molecules are shown by their SMILES.

For the molecule `C=C1[C@H](CO)[C@@H](O)C[C@@H]1n1cnc2c(=O)[nH]c(N)nc21` [ETV, entecavir], the “woodchucks with recrudescence of WHV replication after drug withdrawal” value in data set [1] (Group 1) is given as “all five”. Besides, in data set [1] (Group 1, n = 5), the “animals with undetectable serum WHeAg during the study” value is reported as “five” and the “animals with undetectable serum WHsAg during the study” value is given as “four”. Further, in data set [1] (monotherapy (Groups 1 and 2)), the “elicitation of anti-WHs antibodies” value is listed as “did not occur in any animal”.
Consider `CCCCOc1nc(N)c2c(n1)N(Cc1cccc(CN3CCCC3)c1)CC(=O)N2` [GS-9620], for which, in data set [2], the “clearance in mouse liver microsomes” value is on record as “fast clearance”. Also, the “clearance in human liver microsomes” value in data set [3] is “fast clearance”. Also, in the data set on serum IP-10, IL-6, TNF-α (high oral doses), the “serum IL-6 level relative to APR002” value is recorded as more than 6 fold and the “serum TNF-α level relative to APR002” value is recorded as more than 4 fold. Moreover, the “slope of serum IP-10 dose response” value in the data set on serum IP-10, IL-6, TNF-α (single oral dose 0.3-300 mg/kg) was determined as 2.8. Also, the volume of distribution result in data set [4] is “high volume of distribution”. Also, the “fold change in blood OAS1” value in the data set with OAS1 transcript in blood is reported as 5 fold.

These data come from publication PMC6771164 (Hepatology Communications, 2019).
